Results from ChEMBL document CHEMBL1138064, “Discovery of N-[(3R)-1-azabicyclo[2.2.2]oct-3-yl]furo[2,3-c]pyridine-5-carboxamide, an agonist of the alpha7 nicotinic acetylcholine receptor, for the potential treatment of cognitive deficits in schizophrenia: synthesis and structure--activity relationship” (J Med Chem, 2006).

Columns and labels:
[1] = target: Translocator protein (Homo sapiens) (UniProt P30536); test: Inhibition of peripheral BZD receptor at 1 uM
[2] = target: Serotonin 3 (5-HT3) receptor (Homo sapiens) (UniProt P46098+A5X5Y0+O95264+Q70Z44+Q8WXA8); test: Inhibition of 5HT3 receptor at 1 uM; type: protein-complex assay
[3] = Oral bioavailability in rat constant infusion model; type: ADME, organism-based; conditions: in vivo
Summary of the method: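 Rat clearance and oral bioavailability derived from a constant infusion model.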

[4] = target: Glutamate [NMDA] receptor (Homo sapiens) (UniProt Q05586+Q12879+Q13224+O15399+O60391+Q14957+Q8TCU5); test: Inhibition of NMDA receptor at 1 uM; type: protein-complex assay
[5] = target: Kappa-type opioid receptor (Homo sapiens) (UniProt P41145); test: Inhibition of human kappa opioid receptor at 1 uM
[6] = target: D(2) dopamine receptor (Homo sapiens) (UniProt P14416); test: Inhibition of D2 receptor at 1 uM
Cytochrome P450 2D6 = Cytochrome P450 2D6 (Homo sapiens, UniProt P10635); test: Inhibition of CYP2D6; type: ADME
[7] = target: Muscarinic acetylcholine receptor M3 (Homo sapiens) (UniProt P20309); test: Inhibition of M3 receptor at 1 uM
[8] = target: Platelet-derived growth factor receptor (Homo sapiens) (UniProt P09619+P16234); test: Inhibition of PDGF receptor at 1 uM; type: protein-complex assay
[9] = target: GABA-A receptor; anion channel (Homo sapiens) (UniProt P14867+P47870+P18507+P28472+P48169+Q99928+Q9UN88+P34903+O00591+O14764+Q8N1C3+P18505+P78334+P47869+P31644+Q16445); test: Inhibition of central BZD receptor at 1 uM; type: protein-complex assay
Homo sapiens [10] = species on record: Homo sapiens; test: Inhibition of stimulated adenylate cyclase at 1 uM
[11] = Clearance in rat at 5 mg/kg; type: ADME, organism-based; parameters: dose 5 mg/kg; conditions: in vivo
[12] = target: Muscarinic acetylcholine receptor M2 (Homo sapiens) (UniProt P08172); test: Inhibition of M2 receptor at 1 uM
[13] = target: Beta-2 adrenergic receptor (Homo sapiens) (UniProt P07550); test: Inhibition of adrenergic beta-2 receptor at 1 uM
[14] = target: Cannabinoid receptor 1 (Homo sapiens) (UniProt P21554); test: Inhibition of CB1 receptor at 1 uM
[15] = target: Muscarinic acetylcholine receptor M4 (Homo sapiens) (UniProt P08173); test: Inhibition of M4 receptor at 1 uM
[16] = target: Serotonin 3 (5-HT3) receptor; test: Binding affinity to 5HT3 receptor; type: protein-complex assay, Homo sapiens
[17] = target: Adenosine receptor A3 (Homo sapiens) (UniProt P0DMS8); test: Inhibition of adenosine A3 receptor at 1 uM
hERG = hERG (Homo sapiens, UniProt Q12809); test: Inhibition of hERG expressed in HEK293 cells at 20 uM by patch clamp assay; type: toxicity, cell-based; conditions: HEK293 cells that express hERG
Summary of the method: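 hERG current (IKr) in HEK cells recorded by patch clamp; compound applied at 2 and 20 µM; % block of current reported at each concentration.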

Homo sapiens [18] = species on record: Homo sapiens; test: Inhibition of ML1 receptor at 1 uM
Homo sapiens [19] = species on record: Homo sapiens; test: Inhibition of GABA receptor at 1 uM
Homo sapiens [20] = species on record: Homo sapiens; test: Inhibition of chloride channel at 1 uM
[21] = target: Human immunodeficiency virus type 1 protease (Human immunodeficiency virus 1) (UniProt Q72874); test: Inhibition of HIV1 protease at 1 uM
[22] = target: Somatostatin receptor (Homo sapiens) (UniProt P35346+P30874+P31391+P30872+P32745); test: Inhibition of sst receptor at 1 uM; type: protein assay
[23] = Ratio of drug level in brain against plasma in rat by MBUA method after 5 min; type: ADME, organism-based; conditions: brain and plasma
[24] = target: Neuronal acetylcholine receptor; alpha4/beta2 (Rattus norvegicus) (UniProt P09483+P12390); test: Inhibition of [3H]cytisine binding to alpha4beta2 nAChR in rat brain homogenate at 1 uM; type: tissue-based
Summary of the method: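 Radioligand displacement in rat brain homogenate with [³H]cytisine as the α4β2 ligand; test compound at 1 µM; value reported as % block of binding.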

Homo sapiens [25] = species on record: Homo sapiens; test: Inhibition of PCP receptor at 1 uM
[26] = target: Sodium-dependent dopamine transporter (Homo sapiens) (UniProt Q01959); test: Inhibition of dopamine uptake at human DA transporter at 1 uM
[27] = Oral bioavailability in rat at 5 mg/kg; type: ADME, organism-based; conditions: in vivo
[28] = target: Phosphodiesterase 1 (Homo sapiens) (UniProt P54750+Q01064+Q14123); test: Inhibition of PDE1 at 1 uM; type: protein assay
[29] = target: Sodium/potassium-transporting ATPase (Homo sapiens) (UniProt P05023+P14415+P05026+P50993+P54709+P13637+Q13733+P54710); test: Inhibition of Sodium/potassium-transporting ATPase at 1 uM; type: protein-complex assay
[30] = target: Angiotensin-converting enzyme (Homo sapiens) (UniProt P12821); test: Inhibition of ACE at 1 uM
[31] = Half life in Sprague-Dawley rat liver microsome; type: ADME; conditions: liver microsomes

Sequence of hERG (Q12809 whole entry): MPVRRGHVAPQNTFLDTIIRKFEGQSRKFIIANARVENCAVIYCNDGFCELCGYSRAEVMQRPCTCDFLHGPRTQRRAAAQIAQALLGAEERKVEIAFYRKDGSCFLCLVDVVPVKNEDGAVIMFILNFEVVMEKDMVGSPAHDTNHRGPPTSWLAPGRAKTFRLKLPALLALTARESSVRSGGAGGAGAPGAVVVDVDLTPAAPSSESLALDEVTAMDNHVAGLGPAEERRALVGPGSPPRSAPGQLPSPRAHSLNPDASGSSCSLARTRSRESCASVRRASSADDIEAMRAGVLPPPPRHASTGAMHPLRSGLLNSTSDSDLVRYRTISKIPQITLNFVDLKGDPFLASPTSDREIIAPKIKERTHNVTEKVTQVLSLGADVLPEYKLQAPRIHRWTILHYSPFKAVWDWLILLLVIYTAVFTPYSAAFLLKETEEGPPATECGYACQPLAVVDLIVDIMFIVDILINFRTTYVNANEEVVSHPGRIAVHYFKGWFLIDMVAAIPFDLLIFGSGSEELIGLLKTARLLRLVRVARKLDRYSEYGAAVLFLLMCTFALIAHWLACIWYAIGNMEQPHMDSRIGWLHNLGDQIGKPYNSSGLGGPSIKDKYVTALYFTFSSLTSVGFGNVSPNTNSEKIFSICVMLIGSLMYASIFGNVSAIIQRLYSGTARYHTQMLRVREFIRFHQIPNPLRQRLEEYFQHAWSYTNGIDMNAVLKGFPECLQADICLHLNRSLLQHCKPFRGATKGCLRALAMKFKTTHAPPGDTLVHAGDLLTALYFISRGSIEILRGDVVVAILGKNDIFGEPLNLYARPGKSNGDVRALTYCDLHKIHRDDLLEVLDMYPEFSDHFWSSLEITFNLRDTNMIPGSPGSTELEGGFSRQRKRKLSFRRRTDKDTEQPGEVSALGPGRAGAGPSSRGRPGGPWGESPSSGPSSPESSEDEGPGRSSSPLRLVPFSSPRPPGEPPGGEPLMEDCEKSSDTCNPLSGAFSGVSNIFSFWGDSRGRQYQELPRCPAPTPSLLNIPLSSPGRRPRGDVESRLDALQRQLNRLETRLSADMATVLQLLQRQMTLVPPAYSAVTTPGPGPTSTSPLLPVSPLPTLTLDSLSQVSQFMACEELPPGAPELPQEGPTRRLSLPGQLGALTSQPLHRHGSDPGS
Sequence of Angiotensin-converting enzyme (Homo sapiens) (P12821 whole entry): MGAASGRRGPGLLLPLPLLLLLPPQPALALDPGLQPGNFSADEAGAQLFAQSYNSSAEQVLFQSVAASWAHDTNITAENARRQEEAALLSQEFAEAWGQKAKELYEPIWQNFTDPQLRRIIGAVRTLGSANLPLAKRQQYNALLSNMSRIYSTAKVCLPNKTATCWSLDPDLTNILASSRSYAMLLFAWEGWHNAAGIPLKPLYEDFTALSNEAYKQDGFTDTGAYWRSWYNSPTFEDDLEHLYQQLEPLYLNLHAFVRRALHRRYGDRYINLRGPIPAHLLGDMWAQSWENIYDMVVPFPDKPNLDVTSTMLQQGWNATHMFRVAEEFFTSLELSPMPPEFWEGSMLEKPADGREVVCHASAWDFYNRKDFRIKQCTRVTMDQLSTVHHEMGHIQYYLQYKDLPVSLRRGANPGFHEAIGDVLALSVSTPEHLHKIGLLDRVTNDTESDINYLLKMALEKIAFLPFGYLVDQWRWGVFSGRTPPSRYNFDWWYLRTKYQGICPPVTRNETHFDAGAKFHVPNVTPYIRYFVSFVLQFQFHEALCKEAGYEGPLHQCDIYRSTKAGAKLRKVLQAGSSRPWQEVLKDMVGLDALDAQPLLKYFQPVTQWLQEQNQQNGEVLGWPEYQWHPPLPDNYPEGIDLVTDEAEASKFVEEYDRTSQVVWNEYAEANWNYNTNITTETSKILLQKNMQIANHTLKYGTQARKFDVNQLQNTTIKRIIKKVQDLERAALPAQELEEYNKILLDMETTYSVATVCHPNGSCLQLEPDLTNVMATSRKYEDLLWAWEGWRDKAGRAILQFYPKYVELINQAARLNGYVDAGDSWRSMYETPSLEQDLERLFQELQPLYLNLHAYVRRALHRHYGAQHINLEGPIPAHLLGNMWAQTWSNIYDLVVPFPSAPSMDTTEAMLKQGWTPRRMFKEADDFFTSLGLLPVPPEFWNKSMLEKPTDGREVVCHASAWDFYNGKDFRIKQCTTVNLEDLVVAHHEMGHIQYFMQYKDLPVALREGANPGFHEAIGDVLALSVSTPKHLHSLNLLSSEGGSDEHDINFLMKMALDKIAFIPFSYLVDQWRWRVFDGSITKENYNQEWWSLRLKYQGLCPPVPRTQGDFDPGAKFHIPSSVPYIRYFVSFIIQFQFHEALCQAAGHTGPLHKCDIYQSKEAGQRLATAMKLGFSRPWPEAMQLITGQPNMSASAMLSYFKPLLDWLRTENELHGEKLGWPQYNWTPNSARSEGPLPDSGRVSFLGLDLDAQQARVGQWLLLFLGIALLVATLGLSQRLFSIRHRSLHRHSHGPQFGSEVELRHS
Sequence of Muscarinic acetylcholine receptor M4 (Homo sapiens) (P08173 whole entry): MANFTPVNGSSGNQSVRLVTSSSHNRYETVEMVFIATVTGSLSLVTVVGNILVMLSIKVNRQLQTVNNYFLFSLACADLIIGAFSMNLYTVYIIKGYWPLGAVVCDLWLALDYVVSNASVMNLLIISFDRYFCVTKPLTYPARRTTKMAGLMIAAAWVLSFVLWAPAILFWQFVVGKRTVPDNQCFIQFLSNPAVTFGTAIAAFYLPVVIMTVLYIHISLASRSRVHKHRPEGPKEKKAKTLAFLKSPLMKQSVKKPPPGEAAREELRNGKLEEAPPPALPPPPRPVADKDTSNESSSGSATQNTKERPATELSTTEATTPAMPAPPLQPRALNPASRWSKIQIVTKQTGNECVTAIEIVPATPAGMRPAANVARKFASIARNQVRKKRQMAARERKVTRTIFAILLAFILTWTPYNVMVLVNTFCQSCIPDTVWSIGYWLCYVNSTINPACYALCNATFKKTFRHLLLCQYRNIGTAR
Sequence of Cytochrome P450 2D6 (P10635 whole entry): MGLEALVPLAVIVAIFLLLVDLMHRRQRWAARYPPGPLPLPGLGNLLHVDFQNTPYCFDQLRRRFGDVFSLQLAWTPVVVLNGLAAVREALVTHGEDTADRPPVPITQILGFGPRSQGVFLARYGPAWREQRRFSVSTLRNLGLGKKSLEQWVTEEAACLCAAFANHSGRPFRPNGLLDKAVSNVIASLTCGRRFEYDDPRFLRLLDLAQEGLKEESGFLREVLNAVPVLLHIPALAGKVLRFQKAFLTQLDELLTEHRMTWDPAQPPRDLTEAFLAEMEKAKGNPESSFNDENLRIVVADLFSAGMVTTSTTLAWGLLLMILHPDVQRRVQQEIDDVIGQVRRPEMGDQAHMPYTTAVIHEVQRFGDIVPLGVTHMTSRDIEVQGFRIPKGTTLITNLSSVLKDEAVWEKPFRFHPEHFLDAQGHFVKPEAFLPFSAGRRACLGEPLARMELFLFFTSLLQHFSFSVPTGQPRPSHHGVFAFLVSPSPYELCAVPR
Sequence of Translocator protein (Homo sapiens) (P30536 whole entry): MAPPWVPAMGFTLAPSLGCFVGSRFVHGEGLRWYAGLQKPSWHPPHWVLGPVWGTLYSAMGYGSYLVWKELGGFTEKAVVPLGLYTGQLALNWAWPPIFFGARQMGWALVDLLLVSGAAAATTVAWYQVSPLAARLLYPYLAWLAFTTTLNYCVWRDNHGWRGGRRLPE
Sequence of Muscarinic acetylcholine receptor M3 (Homo sapiens) (P20309 whole entry, looked up): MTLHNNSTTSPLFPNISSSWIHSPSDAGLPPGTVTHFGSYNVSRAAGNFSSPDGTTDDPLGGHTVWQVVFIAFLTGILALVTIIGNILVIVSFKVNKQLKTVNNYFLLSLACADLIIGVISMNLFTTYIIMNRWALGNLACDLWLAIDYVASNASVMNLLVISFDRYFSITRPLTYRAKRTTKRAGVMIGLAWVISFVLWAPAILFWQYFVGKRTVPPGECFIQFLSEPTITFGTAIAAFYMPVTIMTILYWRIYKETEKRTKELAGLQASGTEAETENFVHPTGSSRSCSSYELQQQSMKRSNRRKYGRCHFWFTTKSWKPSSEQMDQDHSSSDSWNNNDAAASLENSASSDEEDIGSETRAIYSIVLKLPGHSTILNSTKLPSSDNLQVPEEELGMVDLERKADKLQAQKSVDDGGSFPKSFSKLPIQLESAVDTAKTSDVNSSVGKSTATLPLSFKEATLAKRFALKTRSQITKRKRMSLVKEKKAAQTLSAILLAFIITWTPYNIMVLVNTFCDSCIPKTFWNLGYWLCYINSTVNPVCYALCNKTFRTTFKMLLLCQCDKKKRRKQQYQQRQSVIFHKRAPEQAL
Sequence of Cannabinoid receptor 1 (Homo sapiens) (P21554 whole entry): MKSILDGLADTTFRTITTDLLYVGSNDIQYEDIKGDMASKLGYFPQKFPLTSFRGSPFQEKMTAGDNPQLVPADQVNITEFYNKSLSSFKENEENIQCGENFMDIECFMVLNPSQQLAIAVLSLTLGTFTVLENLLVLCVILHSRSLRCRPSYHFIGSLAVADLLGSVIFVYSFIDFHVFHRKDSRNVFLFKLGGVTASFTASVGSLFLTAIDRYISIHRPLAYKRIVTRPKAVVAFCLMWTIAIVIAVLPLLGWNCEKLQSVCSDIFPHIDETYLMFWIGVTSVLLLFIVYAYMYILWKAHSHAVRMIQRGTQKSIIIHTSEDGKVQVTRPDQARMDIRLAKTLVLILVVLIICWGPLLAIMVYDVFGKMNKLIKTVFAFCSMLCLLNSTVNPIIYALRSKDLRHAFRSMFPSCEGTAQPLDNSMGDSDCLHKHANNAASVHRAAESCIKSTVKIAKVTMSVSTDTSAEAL
Sequence of Kappa-type opioid receptor (Homo sapiens) (P41145 whole entry): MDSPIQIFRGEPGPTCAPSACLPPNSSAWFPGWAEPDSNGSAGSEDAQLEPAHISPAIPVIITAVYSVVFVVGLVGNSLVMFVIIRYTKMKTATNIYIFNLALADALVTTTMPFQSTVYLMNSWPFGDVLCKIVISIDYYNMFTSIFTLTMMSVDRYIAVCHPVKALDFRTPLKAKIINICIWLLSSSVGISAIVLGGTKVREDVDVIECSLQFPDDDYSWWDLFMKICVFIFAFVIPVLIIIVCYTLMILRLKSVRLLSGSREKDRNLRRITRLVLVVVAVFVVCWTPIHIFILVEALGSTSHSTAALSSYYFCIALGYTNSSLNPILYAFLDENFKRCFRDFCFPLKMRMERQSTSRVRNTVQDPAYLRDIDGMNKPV

**Q.** With `O=C(N[C@H]1CN2CCC1CC2)c1cc2ccoc2cn1` [PHA-543613] as the compound, how does the inhibition [1] read?
**A.** < 10%

**Q.** And the inhibition [2]?
**A.** 67%

**Q.** What about the bioavailability [3] of the same compound?
**A.** 63%

**Q.** What about the inhibition [4] of the same compound?
**A.** 11%

**Q.** What about the inhibition [5] of the same compound?
**A.** < 10%

**Q.** What about the inhibition [6] of the same compound?
**A.** < 10%

**Q.** What about the IC50 (Cytochrome P450 2D6) of the same compound?
**A.** > 10000 nM

**Q.** What about the inhibition [7] of the same compound?
**A.** 33%

**Q.** What about the inhibition [8] of the same compound?
**A.** < 10%

**Q.** What about the inhibition [9] of the same compound?
**A.** < 10%

**Q.** What about the inhibition (Homo sapiens [10]) of the same compound?
**A.** < 10%

**Q.** What about the clearance [11] of the same compound?
**A.** 33.3 mL/min/kg

**Q.** What about the inhibition [12] of the same compound?
**A.** 23%

**Q.** And the inhibition [13]?
**A.** < 10%

**Q.** What about the inhibition [14] of the same compound?
**A.** < 10%

**Q.** And the inhibition [15]?
**A.** < 10%

**Q.** What about the Ki [16] of the same compound?
**A.** 511 nM

**Q.** And the inhibition [17]?
**A.** 12%

**Q.** And the inhibition at 20 µM (hERG)?
**A.** 29%

**Q.** What about the inhibition (Homo sapiens [18]) of the same compound?
**A.** 11%

**Q.** And the inhibition (Homo sapiens [19])?
**A.** < 10%

**Q.** What about the inhibition (Homo sapiens [20]) of the same compound?
**A.** < 10%

**Q.** What about the inhibition [21] of the same compound?
**A.** < 10%

**Q.** What about the inhibition [22] of the same compound?
**A.** < 10%

**Q.** What about the Kp at 5 min [23] of the same compound?
**A.** 1.5

**Q.** And the inhibition [24]?
**A.** 13%

**Q.** What about the inhibition (Homo sapiens [25]) of the same compound?
**A.** < 10%

**Q.** What about the inhibition [26] of the same compound?
**A.** < 10%

**Q.** What about the bioavailability [27] of the same compound?
**A.** 65%

**Q.** What about the inhibition [28] of the same compound?
**A.** < 10%

**Q.** And the inhibition [29]?
**A.** < 10%

**Q.** And the inhibition [30]?
**A.** < 10%

**Q.** What about the half-life [31] of the same compound?
**A.** 40 min
